Legend:
[1] = target: Sigma non-opioid intracellular receptor 1 (Cavia porcellus, UniProt Q60492); test: Displacement of [3H]-(+)-pentazocine from sigma-1 receptor in guinea pig brain membranes after 120 mins by microbeta scintillation counting method; format: cell membranes, Membrane
Method in brief: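 Guinea pig brain membranes (frozen brains minus cerebellum; 300 µg) incubated with 6 nM [3H]-(+)-pentazocine stock (~42 Ci/mmol), 50 mM Tris-HCl pH 8.0, 25 °C, 120 min. Compounds from ethanol, 0.1-1000 nM, 10 points. Ice-cold 10 mM Tris stop, GF/B filtration, scintillation counting. Nonspecific defined with (+)-pentazocine or haloperidol (10 µM).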

[2] = target: T1, Sigma intracellular receptor 2 (Rattus norvegicus, UniProt Q5U3Y7); test: Displacement of [3H]DTG from sigma-2 receptor in Sprague-Dawley rat liver membranes after 120 mins in presence of (+)-pentazocine by microbeta scintillation counting method; format: cell membranes, Membrane
T1 sequence (Q5U3Y7 whole entry): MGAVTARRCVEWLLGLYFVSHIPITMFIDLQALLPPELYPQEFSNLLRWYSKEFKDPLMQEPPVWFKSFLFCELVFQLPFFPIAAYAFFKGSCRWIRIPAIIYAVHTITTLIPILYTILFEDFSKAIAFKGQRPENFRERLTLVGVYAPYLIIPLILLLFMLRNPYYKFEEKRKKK

[3] = Selectivity ratio of Ki for sigma-1 receptor in guinea pig brain membranes to Ki for sigma-2 receptor in Sprague-Dawley rat liver membranes; format: cell membranes
Huh-7 = test: Cytotoxicity against human HuH7 cells after 48 hrs by CCK8 assay; format: functional, cell-based; conditions: Huh-7, 48 h
Method in brief: (§1)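 Exponentially growing Huh7 or KYSE-140 cells seeded at 4,000 cells/well, adhered overnight, then exposed to 6 concentrations for 48 h; DMSO vehicle control. CCK-8 added, 2 h at 37 °C in dark, absorbance at 450 nm. Viability as percent of control OD; IC50 by curve fitting, at least three experiments.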

KYSE-140 = test: Cytotoxicity against human KYSE-140 cells after 48 hrs by CCK8 assay; format: functional, cell-based; conditions: KYSE-140, 48 h; method in brief: as §1
[4] = target: Sigma non-opioid intracellular receptor 1 (Cavia porcellus) (UniProt Q60492); test: Displacement of [3H]-(+)-pentazocine from sigma-1 receptor in guinea pig brain membranes at 1 uM after 120 mins by microbeta scintillation counting method relative to control; format: cell membranes; conditions: Membrane
Sequence of Sigma non-opioid intracellular receptor 1 (Cavia porcellus) (Q60492 whole entry): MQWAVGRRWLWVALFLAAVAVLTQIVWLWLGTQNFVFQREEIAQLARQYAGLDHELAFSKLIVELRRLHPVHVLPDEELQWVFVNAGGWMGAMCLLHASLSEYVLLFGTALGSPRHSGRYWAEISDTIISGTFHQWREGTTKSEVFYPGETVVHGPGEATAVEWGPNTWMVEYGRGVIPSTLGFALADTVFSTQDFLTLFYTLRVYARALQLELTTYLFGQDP
Method in brief: (§2)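 Single-point screen at 1 µM for displacement of [3H](+)-pentazocine (sigma-1, guinea pig brain membranes) or [3H]-DTG (sigma-2, rat liver membranes, with 100 nM (+)-pentazocine); 25 °C, pH 8.0 Tris buffer. Hits were defined as >50% displacement.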

[5] = target: T2, Sigma intracellular receptor 2 (Rattus norvegicus) (UniProt Q5U3Y7); test: Displacement of [3H]DTG from sigma-2 receptor in Sprague-Dawley rat liver membranes at 1 uM after 120 mins in presence of (+)-pentazocine by microbeta scintillation counting method relative to control; format: cell membranes; conditions: Membrane; method in brief: as §2
T2 sequence (whole entry): T1 sequence (Q5U3Y7 whole entry)

[6] = target: Sigma non-opioid intracellular receptor 1 (Homo sapiens, UniProt Q99720); test: Binding affinity to sigma-1 receptor (unknown origin)
Sequence of Sigma non-opioid intracellular receptor 1 (Homo sapiens, UniProt Q99720) (Q99720 whole entry): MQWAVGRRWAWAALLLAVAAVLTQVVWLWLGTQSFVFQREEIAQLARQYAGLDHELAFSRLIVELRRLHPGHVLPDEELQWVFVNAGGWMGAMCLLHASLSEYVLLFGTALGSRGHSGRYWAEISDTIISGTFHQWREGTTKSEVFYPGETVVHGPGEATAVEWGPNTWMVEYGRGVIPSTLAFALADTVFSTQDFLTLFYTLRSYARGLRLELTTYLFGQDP

[7] = target: Sigma intracellular receptor 2 (Homo sapiens, UniProt Q5BJF2); test: Binding affinity to sigma-2 receptor (unknown origin)
Sequence of Sigma intracellular receptor 2 (Homo sapiens, UniProt Q5BJF2) (Q5BJF2 whole entry): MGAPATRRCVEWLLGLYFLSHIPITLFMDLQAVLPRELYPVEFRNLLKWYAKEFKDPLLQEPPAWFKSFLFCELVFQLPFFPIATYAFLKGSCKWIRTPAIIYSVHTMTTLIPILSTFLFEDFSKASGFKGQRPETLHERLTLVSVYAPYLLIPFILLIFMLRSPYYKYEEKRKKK

Sequence of Sigma non-opioid intracellular receptor 1 (Cavia porcellus, UniProt Q60492) (Q60492 whole entry): as the sequence (Q60492 whole entry) above

Structure (SMILES) | Ki [1] [nM] | Ki [2] [nM] | Ratio Ki [3] | IC50 (Huh-7) [nM] | IC50 (KYSE-140) [nM] | inhibition [4] [%] | inhibition [5] [%] | Ki [6] [nM] | Ki [7] [nM]
COc1ccc(C(=O)CCN2CCc3cc(OC)c(OC)cc3C2)c(OC)c1 | > 1000 | 68.1 | > 14 | 75300 | > 100 | > 50 | > 50 |  | 
COc1ccc(C(O)CN2CCc3cc(OC)c(OC)cc3C2)c(OC)c1 (stereo unspecified) | > 1000 | 62 | > 16 | > 100 | > 100 | > 50 | > 50 |  | 
COc1cc2c(cc1OC)CN(CCCCn1cnc3cc(OC)c(OC)cc3c1=O)CC2 | > 1000 | 43.8 | > 22.8 | > 100 | > 100 | > 50 | > 50 |  | 
COc1cc2c(cc1OC)CN(CCCn1cnc3cc(OC)c(OC)cc3c1=O)CC2 | > 1000 | 13.9 | > 71.9 | > 100 | > 100 | > 50 | > 50 |  | 
COc1ccc(C)cc1NC(=O)OC1C[C@H]2CCC[C@H](C1)N2CCCCCCN (stereo partly specified) |  |  |  |  |  |  |  | 1420 | 5.19
COc1ccc(C(O)CCCCN2CCc3cc(OC)c(OC)cc3C2)c(C)c1 (stereo unspecified) | > 1000 | 5.2 | > 192 | 12500 | 14900 | > 50 | > 50 |  | 
COc1cc2c(cc1OC)CN(CCC(=O)c1c(C)c(OC)c(OC)c(OC)c1O)CC2 | > 1000 | > 1000 |  | 81600 | 93700 | > 50 | > 50 |  | 
COc1ccc(C(O)CCCCN2CCc3cc(OC)c(OC)cc3C2)c(OC)c1 (stereo unspecified) | > 1000 | 6.2 | > 161 |  |  | > 50 | > 50 |  | 
CCn1c(=O)n(C(=O)NC2C[C@@H]3CC[C@@H](C2)N3C)c2ccccc21 (stereo partly specified) |  |  |  |  |  |  |  | 6300 | 32
COc1ccc(C(=O)CCCCN2CCc3cc(OC)c(OC)cc3C2)c(OC)c1 | 32.9 | 5.8 | 5.6 | > 100 | 88300 | > 50 | > 50 |  | 
COc1cc2c(cc1OC)CN(CCCCNC(=O)c1cc(I)cc(OC)c1OCC[18F])CC2 |  |  |  |  |  |  |  | 2150 | 0.26
COc1ccc(C(O)CCN2CCc3cc(OC)c(OC)cc3C2)c(C)c1 (stereo unspecified) | > 1000 | 18.2 | > 55 | > 100 | > 100 | > 50 | > 50 |  | 
COc1cc2c(cc1OC)CN(CCCn1cnc3cc(Cl)c([N+](=O)[O-])cc3c1=O)CC2 | > 1000 | > 1000 |  | > 100 | > 100 | > 50 | > 50 |  | 
COc1cc2c(cc1OC)CN(CCCCn1cnc3cc(Cl)c([N+](=O)[O-])cc3c1=O)CC2 | > 1000 | > 1000 |  | > 100 | > 100 | > 50 | > 50 |  | 
CC[C@H]1C[C@@H]2C[C@H]3c4[nH]c5ccc(OC)cc5c4CCN(C2)[C@@H]13 |  |  |  |  |  |  |  | 9310 | 90.4
COc1ccc(C(=O)CCCCN2CCc3cc(OC)c(OC)cc3C2)c(C)c1 | > 1000 | 5.1 | > 196 | > 100 | > 100 | > 50 | > 50 |  | 
COc1cc2c(cc1OC)CN(CCn1cnc3cc(Cl)c([N+](=O)[O-])cc3c1=O)CC2 | > 1000 | > 1000 |  | > 100 | > 100 | > 50 | > 50 |  | 
COc1ccc(C(=O)CCN2CCc3cc(OC)c(OC)cc3C2)c(C)c1 | 13.3 | 23.7 | 0.5 | 42800 | 60100 | > 50 | > 50 |  | 
COc1ccc(C(=O)CN2CCc3cc(OC)c(OC)cc3C2)c(OC)c1 | > 1000 | 53.8 | > 18 | > 100 | > 100 | > 50 | > 50 |  | 
c1ccc2c(c1)c1ccccc1n2CCCN1CCN(C2CCCCC2)CC1 |  |  |  |  |  |  |  | 3450 | 12.6
COc1ccc(C(O)CCN2CCc3cc(OC)c(OC)cc3C2)c(OC)c1 (stereo unspecified) | > 1000 | 30.2 | > 33 | 45900 | 26100 | > 50 | > 50 |  | 
